For 13 compounds, IC50, Activity and survival results are on record in ChEMBL document CHEMBL1144476, “Phenolic hydrazones are potent inhibitors of macrophage migration inhibitory factor proinflammatory activity and survival improving agents in sepsis” (J Med Chem, 2007).

A value given as a limit tells only on which side of the number the result lay.

One may read the IC50 as the point on the concentration scale where inhibition reaches its midpoint. A high value points to weaker potency.

Experiment [1] has as its target T1, Macrophage migration inhibitory factor (Homo sapiens, UniProt P14174).
T1 sequence (P14174 whole entry): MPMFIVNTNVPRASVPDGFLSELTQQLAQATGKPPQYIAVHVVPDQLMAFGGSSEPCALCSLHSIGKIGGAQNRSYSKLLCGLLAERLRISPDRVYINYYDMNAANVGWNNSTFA
Kind of experiment: Inhibition of MIF tautomerase activity by spectrophotometric assay.

For experiment [2], the species on record is Mus musculus. Nature of the experiment: Inhibition of LPS-induced TNFalpha release in […] macrophages after 16 hrs. Format: functional. An outline of the steps: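 […] macrophages (10⁵ cells) given compound at 0.01–100 μM 30 min before LPS stimulation; 16 h incubation, then TNF measured in culture supernatants by ELISA. Mean ± S.D, n=3.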

The subject of experiment [3] is Mus musculus. Nature of the experiment: Survival of CLP-induced BALB/c mouse at 4 mg/kg, ip after 3 days. Format: functional. To be noted: 72 h, route intraperitoneal. An outline of the steps: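 Male Balb/C mice (~8 weeks) given cecal ligation with a single 22G puncture under ketamine/xylazine anaesthesia. Subcutaneous antibiotic and saline resuscitation were given right after surgery. Dosing was 4 mg/kg intraperitoneally in 20% DMSO/80% saline, started 24 h post-CLP and repeated twice daily on days 2 and 3. The vehicle group was handled the same way. Survival was scored with n=13 per group.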

`COc1ccc(N/N=C/c2ccc(O)c(Cl)c2)cc1` yielded an IC50 in experiment [1] of 0.22 µM. In experiment [1], `COc1ccc(N/N=C/c2ccc(O)c(F)c2)cc1` came in with an IC50 of 0.13 µM. For the same compound, in experiment [2], the Activity entry is “Dose-dependent effect”. For the same compound, the survival at 4 mg/kg in experiment [3] came to 65%. As for `COC(=O)N/N=C/c1ccc(O)cc1`, the midpoint of inhibition in experiment [1], the IC50, lay at 55 µM. Same read-out and setting: as for `Oc1ccc(/C=N/Nc2ccccc2)cc1`, the figure is 2.6 µM; as for `N/N=C/c1ccc(O)cc1`, over 500 µM; as for `O=C(N/N=C/c1ccc(O)cc1)OCc1ccccc1`, 10 µM.

With `CN(/N=C/c1ccc(O)cc1)c1ccccc1`, the IC50 in experiment [1] worked out at 300 µM. As to `COc1ccc(N/N=C/c2ccc(O)c(Br)c2)cc1`, in experiment [1], it took 0.33 µM to reach half-maximal inhibition (IC50). Still for that read-out and setting: the value for `CC(C)(C)OC(=O)N/N=C/c1ccc(O)cc1` was 5.5 µM; that for `CCOC(=O)N/N=C/c1ccc(O)cc1` was 43 µM; that for `COc1ccc(N/N=C/c2ccc(O)cc2)cc1` was 0.48 µM. Regarding `CN/N=C/c1ccc(O)cc1`, the IC50 in experiment [1] was determined as 43 µM. `COc1ccc(COC(=O)N/N=C/c2ccc(O)cc2)cc1` yielded an IC50 in experiment [1] of 8 µM.
